In assay [1] the target is T1, Activin receptor type-1 (Homo sapiens) (UniProt Q04771).
T1 sequence (whole entry): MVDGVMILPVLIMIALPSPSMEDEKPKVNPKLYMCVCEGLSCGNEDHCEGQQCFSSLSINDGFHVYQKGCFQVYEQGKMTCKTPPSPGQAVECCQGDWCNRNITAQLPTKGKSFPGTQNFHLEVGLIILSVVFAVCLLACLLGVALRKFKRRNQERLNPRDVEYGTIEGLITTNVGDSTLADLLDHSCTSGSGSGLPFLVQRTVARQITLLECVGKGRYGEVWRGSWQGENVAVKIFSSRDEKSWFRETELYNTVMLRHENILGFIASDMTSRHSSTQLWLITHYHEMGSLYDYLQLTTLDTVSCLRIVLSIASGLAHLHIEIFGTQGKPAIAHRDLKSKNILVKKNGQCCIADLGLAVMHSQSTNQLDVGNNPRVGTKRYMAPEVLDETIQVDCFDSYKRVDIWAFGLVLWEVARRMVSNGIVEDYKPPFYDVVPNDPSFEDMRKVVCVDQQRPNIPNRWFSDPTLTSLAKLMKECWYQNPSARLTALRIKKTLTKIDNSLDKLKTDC
In words: Inhibition of human recombinant ALK2 at 40 nM in presence of ATP by radiometric assay relative to control. In a few lines:
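Panel of 327 recombinant human kinases, each assayed in vitro by radiometric activity assay in duplicate at a single inhibitor concentration per compound, chosen with reference to its ULK1 inhibition. Activity remaining was expressed as percent of vehicle control, and percent inhibition was calculated as 100 minus percent activity remaining.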

Assay [2] concerns the target T2, Serine/threonine-protein kinase TAO3 (Homo sapiens) (UniProt Q9H2K8).
T2 sequence (whole entry): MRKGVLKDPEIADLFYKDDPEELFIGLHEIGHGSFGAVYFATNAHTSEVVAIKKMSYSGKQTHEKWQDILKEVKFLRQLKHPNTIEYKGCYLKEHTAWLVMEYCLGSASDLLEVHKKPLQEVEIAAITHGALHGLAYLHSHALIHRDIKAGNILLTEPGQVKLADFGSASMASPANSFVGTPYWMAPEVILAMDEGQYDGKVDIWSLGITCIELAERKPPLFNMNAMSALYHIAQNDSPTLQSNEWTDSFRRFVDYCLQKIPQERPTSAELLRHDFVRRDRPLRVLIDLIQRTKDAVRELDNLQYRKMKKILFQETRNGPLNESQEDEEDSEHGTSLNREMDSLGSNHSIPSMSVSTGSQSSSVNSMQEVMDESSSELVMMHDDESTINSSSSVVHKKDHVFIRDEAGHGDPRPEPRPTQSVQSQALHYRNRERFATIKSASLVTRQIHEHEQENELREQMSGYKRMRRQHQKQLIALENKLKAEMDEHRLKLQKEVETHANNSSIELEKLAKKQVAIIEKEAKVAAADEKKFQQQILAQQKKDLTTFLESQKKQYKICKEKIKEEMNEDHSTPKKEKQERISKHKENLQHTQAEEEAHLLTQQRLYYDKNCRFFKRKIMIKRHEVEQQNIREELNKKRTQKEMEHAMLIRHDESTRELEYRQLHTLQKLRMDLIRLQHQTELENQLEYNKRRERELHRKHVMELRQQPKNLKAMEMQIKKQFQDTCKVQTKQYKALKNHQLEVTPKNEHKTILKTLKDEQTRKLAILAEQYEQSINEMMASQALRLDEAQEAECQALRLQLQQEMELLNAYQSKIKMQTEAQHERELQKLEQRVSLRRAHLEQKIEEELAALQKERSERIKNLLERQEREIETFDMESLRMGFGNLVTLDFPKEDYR
In words: Inhibition of human recombinant TAO3 at 40 nM in presence of ATP by radiometric assay relative to control.

Assay [3] concerns the target T3, Serine/threonine-protein kinase 17B (Homo sapiens) (UniProt O94768).
T3 sequence (whole entry): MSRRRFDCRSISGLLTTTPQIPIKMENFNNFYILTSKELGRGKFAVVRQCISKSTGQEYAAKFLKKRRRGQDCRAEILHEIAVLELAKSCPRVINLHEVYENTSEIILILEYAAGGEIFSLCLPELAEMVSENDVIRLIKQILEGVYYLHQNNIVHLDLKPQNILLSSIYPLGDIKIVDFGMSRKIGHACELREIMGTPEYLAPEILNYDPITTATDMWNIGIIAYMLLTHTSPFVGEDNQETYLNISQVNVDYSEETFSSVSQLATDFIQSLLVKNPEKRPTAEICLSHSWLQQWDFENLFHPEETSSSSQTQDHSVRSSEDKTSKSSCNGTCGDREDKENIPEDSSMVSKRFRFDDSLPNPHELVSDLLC
In words: Inhibition of human recombinant DRAK2 at 500 nM in presence of ATP by radiometric assay relative to control.

In assay [4] the target is Tyrosine-protein kinase FRK (Homo sapiens) (UniProt P42685). In words: Inhibition of human recombinant FRK at 500 nM related to control ULK1.
The target of assay [5] is Serine/threonine-protein kinase 38-like (Homo sapiens) (UniProt Q9Y2H1). In words: Inhibition of human recombinant NDR2 at 500 nM related to control ULK1.
Assay [6] concerns the target Ribosomal protein S6 kinase alpha-1 (Homo sapiens) (UniProt Q15418). Nature of the assay: Inhibition of human recombinant RSK1 at 15 nM in presence of ATP by radiometric assay relative to control.

Ribosomal protein S6 kinase alpha-1 (Homo sapiens), sequence (Q15418 whole entry): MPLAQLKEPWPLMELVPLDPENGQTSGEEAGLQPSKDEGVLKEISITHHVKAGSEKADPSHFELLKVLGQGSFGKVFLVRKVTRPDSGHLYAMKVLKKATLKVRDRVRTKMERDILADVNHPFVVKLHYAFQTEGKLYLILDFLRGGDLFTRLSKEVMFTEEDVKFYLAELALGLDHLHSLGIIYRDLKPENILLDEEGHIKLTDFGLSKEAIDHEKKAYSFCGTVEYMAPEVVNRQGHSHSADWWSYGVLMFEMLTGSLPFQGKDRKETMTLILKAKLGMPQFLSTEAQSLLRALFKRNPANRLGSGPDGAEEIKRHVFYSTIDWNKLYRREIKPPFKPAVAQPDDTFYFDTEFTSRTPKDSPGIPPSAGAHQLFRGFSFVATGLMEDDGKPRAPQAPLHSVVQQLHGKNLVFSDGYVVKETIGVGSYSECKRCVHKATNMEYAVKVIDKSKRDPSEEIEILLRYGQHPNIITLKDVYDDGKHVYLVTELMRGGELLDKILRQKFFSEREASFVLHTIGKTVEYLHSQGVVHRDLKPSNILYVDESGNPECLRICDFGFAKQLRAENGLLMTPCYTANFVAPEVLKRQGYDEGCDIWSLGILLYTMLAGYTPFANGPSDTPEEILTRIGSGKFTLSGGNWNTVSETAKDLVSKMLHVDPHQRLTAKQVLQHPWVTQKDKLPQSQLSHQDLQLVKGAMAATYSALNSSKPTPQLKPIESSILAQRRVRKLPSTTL
Tyrosine-protein kinase FRK (Homo sapiens), sequence (P42685 whole entry): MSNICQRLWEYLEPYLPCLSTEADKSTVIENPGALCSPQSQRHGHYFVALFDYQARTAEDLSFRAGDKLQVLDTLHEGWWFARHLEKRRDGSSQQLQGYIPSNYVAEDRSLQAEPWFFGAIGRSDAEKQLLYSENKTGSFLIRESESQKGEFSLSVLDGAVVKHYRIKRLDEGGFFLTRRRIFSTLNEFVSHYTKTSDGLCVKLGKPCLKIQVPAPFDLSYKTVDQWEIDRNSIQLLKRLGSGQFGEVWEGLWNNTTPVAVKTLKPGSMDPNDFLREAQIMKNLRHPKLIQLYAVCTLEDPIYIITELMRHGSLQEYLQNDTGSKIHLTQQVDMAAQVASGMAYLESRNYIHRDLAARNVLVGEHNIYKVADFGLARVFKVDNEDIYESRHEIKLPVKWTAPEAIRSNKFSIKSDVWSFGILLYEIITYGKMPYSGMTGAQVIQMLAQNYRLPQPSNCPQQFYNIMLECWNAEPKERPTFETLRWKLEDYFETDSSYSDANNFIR
Serine/threonine-protein kinase 38-like (Homo sapiens), sequence (Q9Y2H1 2-464 limits assumed): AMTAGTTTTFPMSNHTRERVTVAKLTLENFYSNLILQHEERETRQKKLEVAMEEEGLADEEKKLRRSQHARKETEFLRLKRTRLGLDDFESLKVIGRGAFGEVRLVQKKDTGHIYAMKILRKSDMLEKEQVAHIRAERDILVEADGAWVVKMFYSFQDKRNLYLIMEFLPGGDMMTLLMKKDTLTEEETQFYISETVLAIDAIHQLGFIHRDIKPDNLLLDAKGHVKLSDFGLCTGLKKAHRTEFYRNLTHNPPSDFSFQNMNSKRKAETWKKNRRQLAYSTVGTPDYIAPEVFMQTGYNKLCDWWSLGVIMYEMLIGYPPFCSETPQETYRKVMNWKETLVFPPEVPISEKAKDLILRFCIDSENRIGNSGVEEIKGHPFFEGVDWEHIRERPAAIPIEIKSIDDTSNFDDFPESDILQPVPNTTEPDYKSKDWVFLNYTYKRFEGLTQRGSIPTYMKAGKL

Take `O=C(N[C@@H](C1CC1)C(F)(F)F)c1cc(-c2cnn3cc(-c4ccc(F)cc4)cnc23)cs1`: the values for the inhibition in assay [1] and in assay [2] were 56% and 0%, respectively.

For `CNC(=O)c1ccccc1Oc1nc(Nc2cc(OC)c(OC)c(OC)c2)ncc1Br`, the inhibition in assay [3] amounted to 6%. Further, the fold change (FC) is 0.12 in assay [4] and 0.2 in assay [5].

For the compound `CC(C)[C@H](NC(=O)c1cc(-c2cnn3cc(-c4ccc(OCCN5CCCCC5)cc4)cnc23)cs1)C(F)(F)F`, in assay [6], the inhibition was determined as 23%.

The inhibition is the percentage by which the read-out fell short of the control.

These data come from ChEMBL document CHEMBL5653631, “A Potent and Selective ULK1 Inhibitor Suppresses Autophagy and Sensitizes Cancer Cells to Nutrient Stress” (iScience, 2018).
